Results reported in PubChem BioAssay.
Active and inactive are the calls of the source.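 How the source made its calls, unless noted: active means viability at or under a set limit in both replicates, limit being median viability minus 3 SD (cut at about 48% in these data, passing the limit was not always enough); inconclusive means at or under the limit in just one replicate; inactive means at or above the limit in both replicates.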

How the values were obtained:
[1] = SK-BR-3 cell growth inhibitors, pilot screen, 24 h, human (AID 572;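 active means viability at or below 10% of carrier control in both of two separate runs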;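 further: compound exposure lasted between 18 and 24 h rather than exactly 24 h; 100% = carrier-treated control wells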); conditions: SK-BR-3 viability, CellTiter-Glo luminescence, at 10 µM, stronger effect = lower value
[2] = HUVEC growth inhibition – cell-based, human, primary screen (AID 575;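 active means viability at or below 30% in both replicate assays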;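 further: 100% = median of untreated cell wells with 0.1% DMSO on each plate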); conditions: HUVEC proliferation, CellTiter-Glo luminescence, 72 h; at 10 µM; stronger effect = lower value
Summary of the method: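 Material: primary human umbilical vein endothelial cells / Schedule: 72 h exposure, 37 °C, 5% CO2, 30 min RT equilibration / Signal: ATP-based CellTiter-Glo luminescent read / Read-out basis: percent of median DMSO-control luminescence / Control set: 32 DMSO-only cell-control wells (high), 32 MePR drug-control wells (low) per plate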

[3] = growth inhibitors of H69AR lung tumor, primary screen, human, duplicate replicates (AID 580); conditions: H69AR lung tumor cells viability, ATP luminescence, 72 h; at 10 µM; stronger effect = lower value;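 further: 100% = mean luminescence of untreated wells and 0% = no signal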
[4] = reversal of MRP1-mediated doxorubicin resistance, pilot screen, H69AR cells, doxorubicin co-treatment (AID 601;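 active means viability loss from added drug above about 55%, and viability with drug at most 40%, in both replicates, limit read from the data, passing the limit was not always enough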); conditions: CellTiter-Glo, 72 h, at 10 µM; for differential viability (reversal): stronger effect = higher value
[5] = 384-well plate pilot, post-Golgi transport modulator project, inhibition of yeast transport mutant growth (AID 636; in the data active means inhibition above about 31%); conditions: absorbance 615 nm, about 18 h, stronger effect = higher value
[6] = growth suppression of yeast trafficking mutant, preliminary HTS, modulators of trafficking downstream of Golgi apparatus project, 1536-format plate, OD 615 nm (AID 637; in the data active means inhibition above about 30%); conditions: yeast transport mutant growth, absorbance 615 nm, 18 h; stronger effect = higher value
[7] = H69AR cells + 2 uM doxorubicin, measured here: viability with 2 uM doxorubicin, stronger effect = lower value
[8] = H69AR cells, compound alone cytotoxicity

Row | Compound | viability [1] | viability [2] | viability [3] | differential viability (reversal) ([4]; H69AR cells + 2 uM doxorubicin) | viability [4, 7] [%] | viability [4, 8] [%] | inhibition [5] | inhibition [6]
1 | CCCOc1cccc(C(=O)Nc2cc(NC(=O)c3ccco3)ccc2OC)c1 | 88% (inactive) | 85.1% (inactive) | 85% (inactive) | -6.07% (inactive) | 91.1 | 85 | -3.78% (inactive) | -2.55% (inactive)
2 | CCOC(=O)C1CCN(CC(=O)c2c(C)[nH]c3ccccc23)CC1 | 100% (inactive) | 112% (inactive) | 92.6% (inactive) | 0.74% (inactive) | 91.9 | 92.6 | -0.67% (inactive) | -2.73% (inactive)
3 | CCn1c(SCc2cc(=O)[nH]c3ccccc23)nc2c1c(=O)n(C)c(=O)n2C | 95% (inactive) | 109% (inactive) | 92% (inactive) | -3.81% (inactive) | 95.8 | 92 | 0.68% (inactive) | -2.18% (inactive)
4 | O=C(C1CCCCC1)N1CC(=O)N2CCc3ccccc3C2C1 (configuration not stated) | 104% (inactive) | 107% (inactive) | 96.7% (inactive) | -3.46% (inactive) | 100 | 96.7 | -0.91% (inactive) | -0.83% (inactive)
5 | CC(=O)OCC(=O)[C@H]1CC[C@H]2[C@@H]3CCC4=CC(=O)CC[C@]4(C)[C@H]3CC[C@]12C | 86% (inactive) | 39.2% (inactive) | 102% (inactive) | -0.2% (inactive) | 102 | 102 | -0.91% (inactive) | -3.5% (inactive)
6 | O=C(C1=C(O)C(=O)N(c2ncccn2)C1c1cccc(Cl)c1)c1ccco1 (configuration not stated) | 119% (inactive) | 93% (inactive) | 89.2% (inactive) | -3.12% (inactive) | 92.4 | 89.2 | 2.33% (inactive) | 1.29% (inactive)
7 | COc1ccc(/C=C/C(=O)Nc2ccccc2C(=O)O)cc1OC | 104% (inactive) | 64.4% (inactive) | 94.7% (inactive) | 0.56% (inactive) | 94.1 | 94.7 | 0.78% (inactive) | -1.83% (inactive)
8 | Cc1ccc(CN2C(=O)CCC2C(=O)NCCCN2CCCC(C)C2)cc1 (configuration not stated) | 82% (inactive) | 113% (inactive) | 97.4% (inactive) | 8.96% (inactive) | 88.4 | 97.4 | -3.07% (inactive) | -3.45% (inactive)
9 | COP(C)(=O)c1c(C)nn(-c2ccccc2)c1C (configuration not stated) | 122% (inactive) | 104% (inactive) | 96.3% (inactive) | 1.8% (inactive) | 94.5 | 96.3 | 0.39% (inactive) | 1.15% (inactive)
10 | O=C(NCc1ccco1)c1cc2sccc2n1Cc1ccccc1 | 131% (inactive) | 97.3% (inactive) | 71.2% (inactive) | -18.5% (inactive) | 89.7 | 71.2 | 3.01% (inactive) | 14.2% (inactive)
11 | COc1ccc(OC)c(Nc2nc(-c3cccs3)cs2)c1 | 82% (inactive) | 60.7% (inactive) | 76.5% (inactive) | -7.61% (inactive) | 84.1 | 76.5 | -6.71% (inactive) | 0.36% (inactive)
12 | Cc1ccc(C2=Nc3ccccc3NC(C)(c3ccc(C)o3)C2)o1 (configuration not stated) | 95% (inactive) | 79% (inactive) | 64% (inactive) | -10.7% (inactive) | 74.7 | 64 | 3.97% (inactive) | 27.1% (inactive)
13 | c1cncc(C2Nc3ccccc3-c3nc4ccccc4n32)c1 (configuration not stated) | 90% (inactive) | 98.1% (inactive) | 78.7% (inactive) | -12.2% (inactive) | 90.9 | 78.7 | -2.53% (inactive) | 0.91% (inactive)
14 | O=C(c1cccnc1)N1CCN(C(=O)c2ccccc2F)CC1 | 97% (inactive) | 98.5% (inactive) | 97.2% (inactive) | 11.5% (inactive) | 85.7 | 97.2 | -4% (inactive) | -5.09% (inactive)
15 | CCOC(=O)N(C)c1ccc(C(O)(C(F)(F)F)C(F)(F)F)cc1 | 92% (inactive) | 91.7% (inactive) | 102% (inactive) | 5.16% (inactive) | 97.1 | 102 | 1.76% (inactive) | -6.55% (inactive)
16 | COC(=O)CN(Cc1ccco1)S(=O)(=O)c1ccccc1 | 98% (inactive) | 102% (inactive) | 77.6% (inactive) | -3.33% (inactive) | 80.9 | 77.6 | -2.67% (inactive) | -0.91% (inactive)
17 | CS(=O)(=O)N(CC(=O)N1CCCCCC1)c1ccc(Br)cc1 | 86% (inactive) | 96.5% (inactive) | 97.9% (inactive) | 17.2% (inactive) | 80.6 | 97.9 | -7.47% (inactive) | -10% (inactive)
18 | CC1(C)CC(=O)CC(=Nc2ccc(C(=O)O)cc2)C1 | 92% (inactive) | 97.3% (inactive) | 87.7% (inactive) | -4.41% (inactive) | 92.1 | 87.7 | -3.64% (inactive) | -0.16% (inactive)
19 | N[C@@H](C(=O)N[C@@H]1C(=O)N2C(C(=O)O)=C(Cl)CS[C@H]12)c1ccccc1 | 108% (inactive) | 98% (inactive) | 114% (inactive) | 10.7% (inactive) | 103 | 114 | -2.6% (inactive) | 4.83% (inactive)
20 | O=C(c1ccc(F)cc1)C1CCN(CCn2c(=O)[nH]c3ccccc3c2=O)CC1 | 94% (inactive) | 89.5% (inactive) | 96.2% (inactive) | 1.93% (inactive) | 94.3 | 96.2 | -2.73% (inactive) | 1.33% (inactive)
21 | CCC(=O)N(Cc1ccco1)c1nc(-c2cc(OC)ccc2OC)cs1 | 105% (inactive) | 42.8% (inactive) | 69.3% (inactive) | -0.87% (inactive) | 70.2 | 69.3 | -2% (inactive) | -2.91% (inactive)
22 | O=C(Nc1ccc(N2CCOCC2)cc1)Nc1ccc2nc(-c3ccco3)c(-c3ccco3)nc2c1 | 71.5% (inactive) | 16.6% (active) | 13.5% (active) | -8.11% (inactive) | 21.6 | 13.5 | -7.73% (inactive) | -1.45% (inactive)
23 | Cc1ccc2nc3c(cc2c1)CN(Cc1ccco1)C(=NCC1CCCO1)S3 (configuration not stated) | 100% (inactive) | 65.6% (inactive) | 7.64% (active) | -1.93% (inactive) | 9.57 | 7.64 | 9.33% (inactive) | -0.18% (inactive)
24 | CCOc1nc(-c2ccccc2O)nc2ccccc12 | 68% (inactive) | 108% (inactive) | 100% (inactive) | 0.64% (inactive) | 99.5 | 100 | 1.23% (inactive) | 0.55% (inactive)
